Hits are enriched below; roughly 3.4% of the tested compounds scored in any of these assays.
beta cell repl: inducers of beta-cell replication in MIN6 cells. proliferation, % at 10 µM. MIN6 cells proliferation, ATPlite luminescence, 48 h; cells starved in 0.2% serum; 100% = growth in 10% serum. actives 0.29% (n = 330,000);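 active = compounds whose signal lies at least 3.5 SD above the mean of all wells on their plate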;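 note: 0% = DMSO-treated cells in low-serum medium and 100% = 10% serum control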
TMEM16A act: activators or potentiators of mouse TMEM16A chloride channel; actives 0.3% (n = 340,000); HEK293 TMEM16A/YFP-H148Q/I152L, iodide quench fluorescence; hits give low values; Q8BHY3; B-score at 10 µM;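 active = fluorescence-ratio B-score plate-corrected deviation score at least 3 library SD below zero, with starting fluorescence score within 5 deviations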;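 note: channel opened by trigger with iodide after compound preincubation; score built on the fluorescence ratio of max minus min over baseline; more negative score means more quench and so TMEM16A activation or potentiation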
HTR2A ag: mouse HTR2A agonism via beta-arrestin recruitment | P35363 | CHO-K1 mHTR2A beta-arrestin complementation, luminescence; percent of 30 µM serotonin response | activation, % at 7.6 µM | actives 0.66% (n = 360,000) | AID 624169;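 active = activation above a run cutoff, the mean activation of all tested compounds plus 3 SD, cut at about 14% in these data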;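 note: 0% = plate median of compound wells and 100% = 30 µM serotonin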
MC4R ag barr: activates human MC4R beta-arrestin recruitment; U2OS MC4R beta-arrestin complementation, luminescence; percent of melanotan II response, DMSO zero; activation, % at 8.9 µM; actives 0.98% (n = 360,000); AID 540308;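 active = activation above a per-plate cutoff, the mean activation of sample wells on that plate plus 3 SD, cut at about 8% in these data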
MC4R antagonist: blocks human MC4R cAMP signaling; P32245; MC4R-expressing cells, MTII-stimulated cAMP, LANCE TR-FRET; inhibition, % at 6.5 µM; actives 0.48% (n = 360,000); AID 540295;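 active = inhibition above its plate's cutoff, the mean of tested wells on that plate plus 3 SD, cut at about 29% in these data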;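 note: 0% = Melanotan II alone and 100% = Melanotan II plus saturating MCL0020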
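Assay system: U2OS cells stably expressing human melanocortin 4 receptor (MC4R) / Dosing: 6.5 µM / Timing: compound 30 min, challenge 1 h, detection 1 h / Measured by: Eu-cAMP/anti-cAMP TR-FRET, emission 671 nm / Replicates: singlicate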
TMEM16A inh: blocks the mouse calcium-activated chloride channel TMEM16A; Q8BHY3; HEK293 TMEM16A/YFP iodide influx fluorescence, ionomycin; actives 1.2% (n = 310,000); normalized B-score (activity score, 25-100; higher = stronger inhibition) at 10 µM;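 active = ratio plate-corrected score three or more library SD toward inhibition, starting fluorescence score within five deviations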;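 note: score derived from kinetic fluorescence span divided by baseline fluorescence per well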
OPRM1 ag: activates human mu opioid receptor in HTR2A counterscreen | actives 5.3% (n = 2,300) | U2OS OPRM1 beta-arrestin PathHunter, luminescence; DMSO 0%, DAMGO 9.3 µM 100% | AID 624380 | activation, % at 9.3 µM | shares compounds with HTR2A ag;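 active = mean activation above the mean of DMSO-only wells plus 3 SD, cut at about 0.5% in these data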
Target sequence (P35372 whole entry, looked up): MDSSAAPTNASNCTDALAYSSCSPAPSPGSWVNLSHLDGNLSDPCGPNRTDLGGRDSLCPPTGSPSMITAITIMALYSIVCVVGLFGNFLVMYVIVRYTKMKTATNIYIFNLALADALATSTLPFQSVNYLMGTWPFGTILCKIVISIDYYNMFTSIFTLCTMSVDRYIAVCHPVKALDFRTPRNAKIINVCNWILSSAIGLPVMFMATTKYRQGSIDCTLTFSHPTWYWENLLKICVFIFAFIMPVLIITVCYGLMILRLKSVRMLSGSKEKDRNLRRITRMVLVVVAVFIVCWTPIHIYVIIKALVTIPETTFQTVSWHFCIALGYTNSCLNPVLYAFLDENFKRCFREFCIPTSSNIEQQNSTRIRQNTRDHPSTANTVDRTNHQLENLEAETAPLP
m5-HT2A ag conf: mouse HTR2A agonism confirmed. actives 19% (n = 2,300). AID 624381. CHO-K1 PathHunter beta-arrestin recruitment, luminescence; DMSO 0%, 30 µM serotonin 100%. activation, % at 7.6 µM. shares compounds with HTR2A ag;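 active = mean activation across triplicates above the hit threshold derived in the original primary screen, cut at about 15% in these data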
An asterisk follows results filed as active; i = inactive; . = no result shown; ! = not active in a repeat.

SMILES	beta cell repl	TMEM16A act	HTR2A ag	MC4R ag barr	MC4R antagonist	TMEM16A inh	OPRM1 ag	m5-HT2A ag conf
CN1CCN(C2Cc3cc(Cl)ccc3Sc3cc(F)ccc32)CC1 (centres undefined)	-4	i	-12	5	9	i	.	.
O=C(NCC(O)CO)c1csc(Nc2cccc3ccccc23)n1 (centres undefined)	-1	i	2	0	-4	i	.	.
O=C(NCC(=O)N1CCN(S(=O)(=O)c2ccc3c(c2)OCCO3)CC1)c1ccccc1F	-1	i	15*	-3	-1	.	-1	-3
CCOC(=O)C1CCN(S(=O)(=O)c2c(C)n(C)c(=O)n(C)c2=O)CC1	1	i	21*	0	0	i	-1	-1
CC(C)Cn1c(N)c(C(=O)CSc2n[nH]c(N)n2)c(=O)n(C)c1=O	-4	i	25*	-2	3	.	-1	-3
Cc1cccc(NC(=O)CSc2nnc(CNC(=O)c3ccco3)o2)c1	-3	i	-1	0	-3	i	.	.
Cc1ccc(S(=O)(=O)NC2=NCN(CCN3CCOCC3)CN2)cc1	-3	i	17*	-3	3	i	-1	-3
COc1ccccc1CNC(=O)COC(=O)Cc1ccc(Br)cc1	-1	i	16*	0	-2	.	-1	-2
CCc1ccccc1OCC(=O)N1CCN(c2ncccn2)CC1	0	i	-3	-3	8	.	.	.
CCN(CC(=O)NCc1ccc(F)cc1)C(=O)c1cccnc1SC	1	i	15*	1	0	i	-1	-6
Cc1ccc(NC(=O)CSc2nc(N)cc(=O)[nH]2)cc1S(=O)(=O)N1CCCCCC1	-2	i	16*	-2	6	.	-1	-5
O=C(COC(=O)c1ccc[nH]c1=O)Nc1cc(S(=O)(=O)N2CCCCCC2)ccc1Cl	1	i	-4	-2	11	.	.	.
COc1ccc(/C=N/NC(=O)c2cccc([N+](=O)[O-])c2)cc1OC(=O)c1ccc(C)cc1	-5	i	20*	0	1	i	0	-8
O=C(COc1ccccc1C(=O)O)Nc1cccc2ccccc12	0	i	16*	-1	11	.	0	-2
O=C(OCc1cn([C@H]2CN(C(=O)C3CCCCC3)[C@@H](c3ccc(Cl)cc3)C[C@@H]2O)nn1)c1ccccc1	.	.	9	2	12	.	.	.
C=CCn1c(C)nnc1SCC(=O)Nc1oc(C)c2c(C)n[nH]c(=O)c12	3	i	0	1	2	i	.	.
OC(CN1CCNCC1)Cn1c2ccccc2c2ccccc21 (centres undefined)	0	i	18*	1	4	i	-1	6
CSc1ncccc1C(=O)OCC(=O)c1ccccc1	-3	i	-2	-1	7	i	.	.
COc1ccc(C(=O)NCCn2cc(SCC(N)=O)c3ccccc32)cc1	-4	i	16*	-2	-5	i	-1	-6
CCOC(=O)[C@]12CCC=C1N(CCC1=CCCCC1)C(=O)[C@H](CC(=O)N1CCOCC1)C2	.	.	1	.	.	.	.	.
COc1cc(OC)cc(-c2c(-c3ccc(F)cc3)c3cc(-c4ccc5[nH]ccc5c4)ccc3n2C)c1	-7	i	15*	-1	1	.	-1	-4
Cc1ccc(Cc2cnc(NC(=O)c3ccco3)s2)cc1	-5	i	-4	2	3	i	.	.
COC(=O)[C@H](Cc1ccc(O)cc1)NC(=O)Cn1cnc2c(OCc3ccccc3)ncnc21	-2	.	15*	-4	12	.	.	-3
Cc1ccc(C)c(CN2CCN(c3ncccn3)CC2)c1	-1	i	17*	0	-1	i	0	62*
COc1cc(C(O)c2nc(-c3cccs3)cs2)ccc1F (centres undefined)	.	.	-1	-2	-3	.	.	.
SMILES	beta cell repl	TMEM16A act	HTR2A ag	MC4R ag barr	MC4R antagonist	TMEM16A inh	OPRM1 ag	m5-HT2A ag conf
N#CC(c1ccccc1)c1ccc(C(=O)c2ccc(F)cc2)cc1 (centres undefined)	-3	i	-2	-1	-1	i	.	.
CN(Cc1ccccc1)CC(O)COc1ccc(CNCCOc2cccnc2)cc1 (centres undefined)	-4	i	18*	-2	9	i	-1	38*
O=C1CCCC(=O)N1c1ccc(Oc2ccc(Cl)cc2)cc1	0	i	-3	2	9	i	.	.
Cn1cc(C(=O)c2ccc(Cl)cc2Cl)cc1C(=O)N/N=C(\N)COc1ccc(Cl)cc1	-7	i	15*	0	2	i	0	-3
O=C(CCSCc1ccc(Cl)cc1)NCCc1ccccc1	1	i	-2	-1	2	i	.	.
O=C1CCC[C@@H]2C=C[C@H](c3ccc(Br)cc3)[C@H]3CCN1[C@@H]32	.	.	1	.	.	.	.	.
COc1cccc(C2C(C(=O)Nc3nc4ccccc4s3)=C(C)NC3=C2C(=O)CC(C)(C)C3)c1OC (centres undefined)	-5	i	-2	7	6	i	.	.
Cc1ccc(S(=O)(=O)NCc2ccc(C(=O)NC3CCC(O)CC3)cc2)cc1C (centres undefined)	1	i	5	-1	3	.	.	.
COc1ccc(Cl)cc1S(=O)(=O)N1CCN=C1C	9	i	24*	0	-1	i	0	-1
COC(=O)CNc1n[nH]c(=S)[nH]c1=O	-2	i	17*	0	17	i	-1	-2
OCCNc1nc(Nc2ccccc2C(F)(F)F)nc(N2CCCC2)n1	3	i	17*	0	-5	i	-1	-3
COC(=O)c1c(SCc2ccc(C#N)cc2)nc(=O)[nH]c1C	-2	i	1	-3	5	i	.	.
CCCCc1cc(=O)oc2cc(OCC(=O)NCc3ccccn3)c(Cl)cc12	-1	i	4	0	10	i	.	.
C[C@H](O)CC(=O)O	3	i	16*!	-1	4	i	0	-4
Cc1noc(C)c1S(=O)(=O)Nc1ccc2c(c1)C(=O)N([C@H](C)CO)C[C@H](C)[C@@H](CN(C)C(=O)NC1CCCCC1)O2	1	i	15*	1	3	.	-1	-1
